Laboratory results taken from ChEMBL document CHEMBL4422685, “Design, synthesis and evaluation of a series of 5-methoxy-2,3-naphthalimide derivatives as AcrB inhibitors for the reversal of bacterial resistance” (Bioorg Med Chem Lett, 2019).
Activity calls are given as the source filed them. No cut-off for these calls is given here.

Experiments:
[1] = molecular target: T1, Multidrug efflux pump subunit AcrB (Escherichia coli (strain K12)) (UniProt P31224); assay: Inhibition of AcrB in wild-type drug-resistant Escherichia coli BW2113 assessed as potentiation of chloramphenicol-induced antimicrobial activity by measuring chloramphenicol MIC at 16 ug/ml by checkerboard titration method (Rvb =16 ug/ml)
T1 sequence (whole entry): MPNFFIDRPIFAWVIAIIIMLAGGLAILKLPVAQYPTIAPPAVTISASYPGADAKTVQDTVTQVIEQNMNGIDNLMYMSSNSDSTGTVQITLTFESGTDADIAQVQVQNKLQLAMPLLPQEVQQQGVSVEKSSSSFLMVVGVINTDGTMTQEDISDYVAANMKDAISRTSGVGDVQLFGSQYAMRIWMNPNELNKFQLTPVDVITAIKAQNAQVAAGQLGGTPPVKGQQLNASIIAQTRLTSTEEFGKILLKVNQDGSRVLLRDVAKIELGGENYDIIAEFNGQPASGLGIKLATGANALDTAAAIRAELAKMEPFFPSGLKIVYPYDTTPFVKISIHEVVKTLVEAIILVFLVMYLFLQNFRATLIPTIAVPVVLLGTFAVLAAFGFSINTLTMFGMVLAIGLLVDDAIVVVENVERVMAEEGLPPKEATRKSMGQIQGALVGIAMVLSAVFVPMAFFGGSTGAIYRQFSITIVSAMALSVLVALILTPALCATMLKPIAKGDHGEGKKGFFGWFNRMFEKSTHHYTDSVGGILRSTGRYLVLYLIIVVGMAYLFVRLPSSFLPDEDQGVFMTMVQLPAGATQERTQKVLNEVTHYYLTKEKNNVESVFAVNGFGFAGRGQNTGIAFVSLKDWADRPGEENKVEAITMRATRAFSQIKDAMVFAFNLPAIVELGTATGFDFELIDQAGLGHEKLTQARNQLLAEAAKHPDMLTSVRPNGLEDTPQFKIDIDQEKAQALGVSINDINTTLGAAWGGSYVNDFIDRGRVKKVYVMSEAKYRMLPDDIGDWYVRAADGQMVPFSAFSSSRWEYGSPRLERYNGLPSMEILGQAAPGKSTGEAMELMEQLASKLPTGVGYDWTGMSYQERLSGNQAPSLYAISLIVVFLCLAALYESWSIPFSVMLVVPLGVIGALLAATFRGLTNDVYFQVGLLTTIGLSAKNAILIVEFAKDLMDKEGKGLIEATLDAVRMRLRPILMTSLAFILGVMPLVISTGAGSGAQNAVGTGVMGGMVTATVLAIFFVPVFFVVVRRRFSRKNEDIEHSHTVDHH

[2] = molecular target: T1, Multidrug efflux pump subunit AcrB (Escherichia coli (strain K12)); assay: Inhibition of AcrB in wild-type drug-resistant Escherichia coli […] assessed as potentiation of erythromycin-induced antimicrobial activity by measuring erythromycin MIC at 128 ug/ml by checkerboard titration method (reference value: 64 ug/ml)
[3] = molecular target: T1, Multidrug efflux pump subunit AcrB (Escherichia coli (strain K12)); assay: Inhibition of AcrB in wild-type drug-resistant Escherichia coli […] assessed as potentiation of tetraphenyl phosphonium chloride-induced antimicrobial activity by measuring tetraphenyl phosphonium chloride MIC at 16 ug/ml by checkerboard titration method (reference value: 1024 ug/ml)
[4] = molecular target: T1, Multidrug efflux pump subunit AcrB (Escherichia coli (strain K12)); assay: Inhibition of AcrB in wild-type drug-resistant Escherichia coli […] assessed as potentiation of tetraphenyl phosphonium chloride-induced antimicrobial activity by measuring tetraphenyl phosphonium chloride MIC at 128 ug/ml by checkerboard titration method (reference value: 1024 ug/ml)
[5] = molecular target: T1, Multidrug efflux pump subunit AcrB (Escherichia coli (strain K12)); assay: Inhibition of AcrB in wild-type drug-resistant Escherichia coli […] assessed as potentiation of levofloxacin-induced antimicrobial activity by measuring levofloxacin MIC at 64 ug/ml by checkerboard titration method (reference value: 0.063 ug/ml)
[6] = molecular target: T1, Multidrug efflux pump subunit AcrB (Escherichia coli (strain K12)); assay: Inhibition of AcrB in wild-type drug-resistant Escherichia coli […] assessed as potentiation of levofloxacin-induced antimicrobial activity by fold reduction in levofloxacin MIC at 16 to 32 ug/ml by checkerboard titration method relative to levofloxacin alone
[7] = molecular target: T1, Multidrug efflux pump subunit AcrB (Escherichia coli (strain K12)); assay: Inhibition of AcrB in wild-type drug-resistant Escherichia coli […] assessed as reduction in glucose-induced nile red efflux at 100 uM by fluorescence assay
Summary of the method: (§1)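 E. coli cells (wild-type resistant with active pump, acrB-deleted, or wild-type plus compound) preloaded with Nile Red before fluorescence recording. Efflux triggered at 100 s by adding 0.2% glucose. Fluorescence traces followed; experiments with different cell batches on three different days.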

[8] = tested on: Escherichia coli; assay: Disruption of Escherichia coli inner membrane integrity at 128 ug/ml after 10 mins by DiOC2(3) probe based fluorescence assay; assay type: ADME, organism-based; details: in vivo
Summary of the method: (§2)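 Bacterial suspensions pre-exposed to compound for 10 min, then DiOC2(3) added and fluorescence followed to plateau. Cells re-energized with 0.5% glucose; membrane potential (inside negative) read as fluorescence rise to plateau, then collapsed with the proton ionophore CCCP. Untreated cells run alongside.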

[9] = tested on: HeLa; assay: Cytotoxicity against human HeLa cells after 48 hrs by MTT assay; assay type: cell-based
Summary of the method: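 MTT-based viability assay on human cervical cancer HeLa cells, 48 h exposure; IC50 derived.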

[10] = tested on: Escherichia coli; assay: Induction of Escherichia coli outer membrane permeabilization assessed as increase in nitrocefin hydrolysis at 8 ug/ml by spectroscopic method; assay type: organism-based
[11] = tested on: Escherichia coli; assay: Disruption of Escherichia coli inner membrane integrity at 8 ug/ml after 10 mins by DiOC2(3) probe based fluorescence assay; assay type: ADME, organism-based; details: in vivo; summary of the method: as §2
[12] = molecular target: T1, Multidrug efflux pump subunit AcrB (Escherichia coli (strain K12)); assay: Inhibition of AcrB in wild-type drug-resistant Escherichia coli […] assessed as reduction in glucose-induced nile red efflux at 50 uM by fluorescence assay; summary of the method: as §1
[13] = molecular target: T1, Multidrug efflux pump subunit AcrB (Escherichia coli (strain K12)); assay: Inhibition of AcrB in wild-type drug-resistant Escherichia coli […] assessed as reduction in glucose-induced nile red efflux at 100 to 200 uM by fluorescence assay; summary of the method: as §1
[14] = molecular target: T1, Multidrug efflux pump subunit AcrB (Escherichia coli (strain K12)); assay: Inhibition of AcrB in wild-type drug-resistant Escherichia coli […] assessed as reduction in glucose-induced nile red efflux at 500 uM by fluorescence assay; summary of the method: as §1
[15] = molecular target: T1, Multidrug efflux pump subunit AcrB (Escherichia coli (strain K12)); assay: Inhibition of AcrB in wild-type drug-resistant Escherichia coli […] assessed as reduction in glucose-induced nile red efflux at 200 uM by fluorescence assay; summary of the method: as §1
[16] = tested on: Escherichia coli; assay: Induction of Escherichia coli outer membrane permeabilization assessed as increase in nitrocefin hydrolysis at 32 ug/ml by spectroscopic method; assay type: organism-based

Row | Compound | MIC [1] | MIC [2] | MIC [3] | MIC [4] | MIC [5] | fold change (FC) [6] | inhibition [7] | Activity [8] | IC50 [9] | Activity [10] | Activity [11] | inhibition [12] | inhibition [13] | inhibition [14] | inhibition [15] | Activity [16]
1 | COc1ccccc1CN1C(=O)c2cc3cccc(OC)c3cc2C1=O | 16 µg/mL | 64 µg/mL | 1020 µg/mL | 512 µg/mL | 0.0019 µg/mL | 16 | Active | Non-Toxic | > 64 µg/mL |  |  |  |  |  |  | 
2 | COc1ccc(CN2C(=O)c3cc4cccc(OC)c4cc3C2=O)cc1 | 16 µg/mL | 32 µg/mL | 1020 µg/mL | 1020 µg/mL | 0.063 µg/mL |  | Active |  |  | Non-Toxic | Non-Toxic |  |  |  |  | 
3 | CCc1ccccc1N1C(=O)c2cc3cccc(OC)c3cc2C1=O | 16 µg/mL | 32 µg/mL | 1020 µg/mL | 512 µg/mL | 0.0313 µg/mL |  |  | Non-Toxic | > 64 µg/mL |  |  | Active |  |  |  | 
4 | CCCCCN1C(=O)c2cc3cccc(OC)c3cc2C1=O | 16 µg/mL | 8 µg/mL | 1020 µg/mL | 512 µg/mL | 0.0313 µg/mL |  | Active | Non-Toxic | > 64 µg/mL |  |  |  |  |  |  | 
5 | COc1cccc2cc3c(cc12)C(=O)N(C1CCCC1)C3=O | 16 µg/mL | 8 µg/mL | 1020 µg/mL | 1020 µg/mL | 0.063 µg/mL |  |  | Non-Toxic |  |  |  |  | inactive |  |  | 
6 | COc1cccc2cc3c(cc12)C(=O)N(C(C)C)C3=O | 8 µg/mL | 32 µg/mL | 1020 µg/mL | 512 µg/mL | 0.0313 µg/mL |  |  | Non-Toxic |  |  |  |  |  | 100% | Active | 
7 | COc1cccc2cc3c(cc12)C(=O)N(Cc1ccccc1)C3=O | 16 µg/mL | 16 µg/mL | 1020 µg/mL | 512 µg/mL | 0.063 µg/mL |  | Active | Non-Toxic |  |  |  |  |  |  |  | 
8 | CCCCCCN1C(=O)c2cc3cccc(OC)c3cc2C1=O | 16 µg/mL | 8 µg/mL | 1020 µg/mL | 128 µg/mL | 0.063 µg/mL |  |  | Non-Toxic |  |  |  | 100% |  |  |  | 
9 | COc1cccc2cc3c(cc12)C(=O)N(C)C3=O | 16 µg/mL | 32 µg/mL | 1020 µg/mL | 1020 µg/mL | 0.0313 µg/mL |  |  | Non-Toxic |  |  |  |  |  | 100% | Active | Non-Toxic
10 | COc1cccc2cc3c(cc12)C(=O)N(c1ccccc1Cl)C3=O | 16 µg/mL | 16 µg/mL | 1020 µg/mL | 512 µg/mL | 0.063 µg/mL |  |  | Non-Toxic |  |  |  | Active |  |  |  | 
